Test results reported in article PMC5609126 (ACS Chemical Neuroscience, 2017).

Assays:
[1] = Metabolite analysis in plasma and brain tissue after tracer injection; assay type: in vivo; details: Wistar rats, mean ± SD; for parent tracer, brain: brain tissue
Outline: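 Male Wistar rats (230–291 g) got radiotracer (28 ± 4 or 43 ± 24 MBq, depending on tracer) by tail vein under isoflurane and stayed conscious until sacrifice at 5, 15 or 60 min (n = 3). Heparinised plasma was run on a tC18 cartridge: the water wash was the polar metabolite fraction and the methanol eluate the nonpolar parent fraction, analysed by HPLC. Half-brains were homogenised in cold H2O/MeCN (1:1), centrifuged, and supernatants run on HPLC.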

[2] = system: P-gp; assay: P-gp blocking study with tariquidar, PET whole brain uptake; assay type: in vivo; details: Wistar rats; for increase in brain uptake after tariquidar vs baseline scans: tariquidar 15 mg/kg i.v. 30 min before tracer, PET whole brain
[3] = system: P-gp; assay: PET imaging in Mdr1a/b; assay type: in vivo, mice; details: for brain-to-blood AUC ratios: PET image-derived brain and blood curves
Outline: (§1)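 Male FVB-background wild-type, Mdr1a/b(−/−) and Bcrp1(−/−) mice (28.3–39.7 g) were isoflurane-anaesthetised with jugular cannulas. They got 3.6–3.8 MBq radiotracer and 60 min dynamic PET in groups of 4–6, mostly on HRRT. One tracer's Mdr1a/b(−/−) vs WT study used nanoPET/CT and PET/MR. Ellipsoid ROIs gave brain TACs (SUV) and left-ventricle blood curves. Brain-to-blood AUC ratios were calculated from the AUCs.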

[4] = system: BCRP; assay: PET imaging in Bcrp1; assay type: in vivo; details: Bcrp1(-/-) mice, PET image-derived brain and blood curves
Outline: as §1

[5] = PET imaging in wild-type; assay type: in vivo; details: WT mice, PET image-derived brain and blood curves
Outline: as §1

[6] = Biodistribution in selected organs; assay type: in vivo; details: Wistar rats, 5, 15, 60 min after injection
Outline: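 Male Wistar rats (218–244 g) got 50 ± 2 MBq radiotracer i.v. by tail vein under isoflurane (2% in O2). They stayed conscious until sacrifice, except the 5 min group. Rats were killed under isoflurane at 5, 15 or 60 min (n = 3). Heart-puncture blood, heart, lungs, liver, kidneys, bone, cerebral cortex, cerebellum and remaining brain were weighed and gamma-counted. Results were expressed as %ID/g.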

SMILES | parent tracer, brain ([1]; 15 min after injection) | parent tracer, plasma ([1]; 15 min after injection) | parent tracer, plasma ([1]; 60 min after injection) | time of highest brain uptake ([2]; PET whole brain time-activity curve, tariquidar blocking study) [min] | increase in brain uptake after tariquidar vs baseline scans [2] [fold] | brain-to-blood AUC ratios ([3]; Mdr1a/b(-/-) mice) | higher brain uptake in Mdr1a/b(-/-) mice compared with wild-type mice ([3]; during the first 10 min, PET whole brain) [fold] | brain-to-blood AUC ratios [4] | brain-to-blood AUC ratios [5] | bone uptake (defluorination) [6] | brain uptake [6] | parent tracer, brain ([1]; 5 min after injection) | parent tracer, brain ([1]; 60 min after injection) | parent tracer, plasma ([1]; 5 min after injection) | SUV plateau of brain uptake ([3]; Mdr1a/b(-/-) mice, at the end of the scan (60 min)) | higher brain uptake in Mdr1a/b(-/-) mice than in wild-type mice ([3]; maximum level over 60 min scan, PET whole brain) [fold]
COc1ccc(CCN(CC[18F])CCC[C@](C#N)(c2ccc(OC)c(OC)c2)C(C)C)cc1OC [[^18F]1, (R)-5-((3,4-Dimethoxyphenethyl)(2-[^18F]fluoroethyl)amino)-2-(3,4-dimethoxyphenyl)-2-isopropylpentanenitrile] | 14 ± 2 Percentage of total radioactivity | 19 ± 2 Percentage of total radioactivity | 3 ± 1 Percentage of total radioactivity | 5 | 3.6 | 0.98 ± 0.07 | 1.4 | 0.88 ± 0.06 | 0.52 ± 0.05 | bone uptake was low and did not increase over time | low brain uptake |  |  |  |  | 
COc1ccc([C@@](C#N)(CCCNCCc2ccc(OCC[18F])c(OC)c2)C(C)C)cc1OC [[^18F]2, (R)-2-(3,4-Dimethoxyphenyl)-5-((4-(2-[^18F]fluoroethoxy)-3-methoxyphenethyl)amino)-2-isopropylpentanenitrile] | 17 ± 7 Percentage of total radioactivity | 8 ± 3 Percentage of total radioactivity | 4 ± 1 Percentage of total radioactivity |  | 2.4 | 0.75 ± 0.14 |  | 0.20 ± 0.02 | 0.18 ± 0.04 | low bone uptake |  | 26 ± 6 Percentage of total radioactivity | 6 ± 1 Percentage of total radioactivity | 20 ± 3 Percentage of total radioactivity | about 0.9 SUV | ≤ 6.4
